# Data: ChEMBL document CHEMBL4266027, “Cyanobufalins: Cardioactive Toxins from Cyanobacterial Blooms” (J Nat Prod, 2018)
# Experiments:
# SK-OV-3 = assay: Cytotoxicity against human SKOV3 cells assessed as decrease in cell viability after 72 hrs by MTS assay; format: functional, cell-based; conditions: SK-OV-3, 72 h
# Procedure, shortened: (§1)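 Cell proliferation assay using the MTS reagent. Compounds were tested as a dilution series, and EC50 values were derived from the concentration–response data.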
# HCT-116 = assay: Cytotoxicity against human HCT116 cells assessed as decrease in cell viability after 72 hrs by MTS assay; format: functional, cell-based; conditions: HCT-116, 72 h; procedure, shortened: as §1
# HepG2 = assay: Cytotoxicity against human HepG2 cells assessed as decrease in cell viability after 72 hrs by MTS assay; format: functional, cell-based; conditions: HepG2, 72 h; procedure, shortened: as §1
# MES-SA = assay: Cytotoxicity against human MESSA cells assessed as decrease in cell viability after 72 hrs by MTS assay; format: functional, cell-based; procedure, shortened: as §1
# MES-SA/Dx5 = assay: Cytotoxicity against human MES-SA/Dx5 cells assessed as decrease in cell viability after 72 hrs by MTS assay; format: functional, cell-based; conditions: MES-SA/Dx5, 72 h; procedure, shortened: as §1
# 786-0 = assay: Cytotoxicity against human 786-O cells assessed as decrease in cell viability after 72 hrs by MTS assay; format: functional, cell-based; conditions: 786-0, 72 h; procedure, shortened: as §1
# MCF7 = assay: Cytotoxicity against human MCF7 cells assessed as decrease in cell viability after 72 hrs by MTS assay; format: functional, cell-based; conditions: MCF7, 72 h; procedure, shortened: as §1
# BXPC-3 = assay: Cytotoxicity against human BxPC3 cells assessed as decrease in cell viability after 72 hrs by MTS assay; format: functional, cell-based; conditions: BXPC-3, 72 h; procedure, shortened: as §1
# U-87 MG = assay: Cytotoxicity against human U87MG cells assessed as decrease in cell viability after 72 hrs by MTS assay; format: functional, cell-based, U-87MG ATCC; procedure, shortened: as §1
# NCI-H1975 = assay: Cytotoxicity against human NCI-H1975 cells assessed as decrease in cell viability after 72 hrs by MTS assay; format: functional, cell-based; conditions: NCI-H1975, 72 h; procedure, shortened: as §1
# HUVEC = assay: Cytotoxicity against human HUVEC cells assessed as decrease in cell viability after 72 hrs by MTS assay; format: cell-based; procedure, shortened: as §1
# CCRF S-180 = assay: Cytotoxicity against mouse S180 cells assessed as decrease in cell viability after 72 hrs by MTS assay; format: functional, cell-based; conditions: CCRF S-180, 72 h; procedure, shortened: as §1
# Cardiac muscle cell [1] = assay: Toxicity in human inducible pluripotent stem cell derived cardiomyocytes assessed as change in beating amplitude at 0.32 nM after 8 mins; format: cell-based; conditions: 0.00032 µM
# Procedure, shortened: (§2)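 Human iPSC-derived cardiomyocytes (Cor.4U) were grown to stable beating cultures and monitored by impedance in real time with 20 s recordings. Compounds were given as a dilution series from 0.32 nM to 5 μM, dosed twice 24 h apart, with monitoring over 48 h. Beating amplitude was taken from each negative peak to the following positive peak and reported as % change.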
# Cardiac muscle cell [2] = assay: Toxicity in human inducible pluripotent stem cell derived cardiomyocytes assessed as change in beating amplitude at 0.32 nM after 33 mins; format: cell-based; conditions: 0.55 h, 0.00032 µM; procedure, shortened: as §2
# Cardiac muscle cell [3] = assay: Toxicity in human inducible pluripotent stem cell derived cardiomyocytes assessed as change in beating amplitude at 0.32 nM after 66 mins; format: cell-based; conditions: 1.1 h, 0.00032 µM; procedure, shortened: as §2
# Cardiac muscle cell [4] = assay: Toxicity in human inducible pluripotent stem cell derived cardiomyocytes assessed as change in beating amplitude at 0.32 nM after 4 hrs; format: cell-based; conditions: 0.00032 µM; procedure, shortened: as §2
# Cardiac muscle cell [5] = assay: Toxicity in human inducible pluripotent stem cell derived cardiomyocytes assessed as change in beating amplitude at 0.32 nM after 12 hrs; format: cell-based; conditions: 0.00032 µM; procedure, shortened: as §2
# Cardiac muscle cell [6] = assay: Toxicity in human inducible pluripotent stem cell derived cardiomyocytes assessed as change in beating amplitude at 0.32 nM after 24 hrs; format: cell-based; conditions: 0.00032 µM; procedure, shortened: as §2
# Cardiac muscle cell [7] = assay: Toxicity in human inducible pluripotent stem cell derived cardiomyocytes assessed as change in beating amplitude at 0.32 nM after 36 hrs; format: cell-based; conditions: 0.00032 µM; procedure, shortened: as §2
# Cardiac muscle cell [8] = assay: Toxicity in human inducible pluripotent stem cell derived cardiomyocytes assessed as change in beating amplitude at 0.32 nM after 48 hrs; format: cell-based; conditions: 0.00032 µM; procedure, shortened: as §2
# Cardiac muscle cell [9] = assay: Toxicity in human inducible pluripotent stem cell derived cardiomyocytes assessed as change in beating amplitude at 1.6 nM after 33 mins; format: cell-based; conditions: 0.55 h, 0.0016 µM; procedure, shortened: as §2
# Cardiac muscle cell [10] = assay: Toxicity in human inducible pluripotent stem cell derived cardiomyocytes assessed as change in beating amplitude at 1.6 nM after 66 mins; format: cell-based; conditions: 1.1 h, 0.0016 µM; procedure, shortened: as §2
# Cardiac muscle cell [11] = assay: Toxicity in human inducible pluripotent stem cell derived cardiomyocytes assessed as change in beating amplitude at 1.6 nM after 4 hrs; format: cell-based; conditions: 0.0016 µM; procedure, shortened: as §2
# Cardiac muscle cell [12] = assay: Toxicity in human inducible pluripotent stem cell derived cardiomyocytes assessed as change in beating amplitude at 1.6 nM after 12 hrs; format: cell-based; conditions: 0.0016 µM; procedure, shortened: as §2
# Cardiac muscle cell [13] = assay: Toxicity in human inducible pluripotent stem cell derived cardiomyocytes assessed as change in beating amplitude at 1.6 nM after 24 hrs; format: cell-based; conditions: 0.0016 µM; procedure, shortened: as §2
# Cardiac muscle cell [14] = assay: Toxicity in human inducible pluripotent stem cell derived cardiomyocytes assessed as change in beating amplitude at 1.6 nM after 36 hrs; format: cell-based; conditions: 0.0016 µM; procedure, shortened: as §2
# Cardiac muscle cell [15] = assay: Toxicity in human inducible pluripotent stem cell derived cardiomyocytes assessed as change in beating amplitude at 1.6 nM after 48 hrs; format: cell-based; conditions: 0.0016 µM; procedure, shortened: as §2
# Cardiac muscle cell [16] = assay: Toxicity in human inducible pluripotent stem cell derived cardiomyocytes assessed as change in beating amplitude at 8 nM after 33 mins; format: cell-based; conditions: 0.55 h, 0.008 µM; procedure, shortened: as §2
# Cardiac muscle cell [17] = assay: Toxicity in human inducible pluripotent stem cell derived cardiomyocytes assessed as change in beating amplitude at 8 nM after 66 mins; format: cell-based; conditions: 1.1 h, 0.008 µM
# Procedure, shortened: (§3)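 Cor.4U hiPSC-derived cardiomyocytes grown to stable beating cultures, then monitored by impedance in RTCA Cardio plates with 20 s recordings. Compounds tested as a dilution series from 0.32 nM to 5 μM, dosed twice 24 h apart, followed over 48 h. Beating amplitude is taken from each negative peak to the next positive peak and reported as percent change.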
# Cardiac muscle cell [18] = assay: Toxicity in human inducible pluripotent stem cell derived cardiomyocytes assessed as change in beating amplitude at 8 nM after 4 hrs; format: cell-based; conditions: 0.008 µM; procedure, shortened: as §3
# Cardiac muscle cell [19] = assay: Toxicity in human inducible pluripotent stem cell derived cardiomyocytes assessed as change in beating amplitude at 8 nM after 12 hrs; format: cell-based; conditions: 0.008 µM; procedure, shortened: as §2
# Cardiac muscle cell [20] = assay: Toxicity in human inducible pluripotent stem cell derived cardiomyocytes assessed as change in beating amplitude at 8 nM after 24 hrs; format: cell-based; conditions: 0.008 µM; procedure, shortened: as §2
# Cardiac muscle cell [21] = assay: Toxicity in human inducible pluripotent stem cell derived cardiomyocytes assessed as change in beating amplitude at 8 nM after 36 hrs; format: cell-based; conditions: 0.008 µM; procedure, shortened: as §3
# Cardiac muscle cell [22] = assay: Toxicity in human inducible pluripotent stem cell derived cardiomyocytes assessed as change in beating amplitude at 8 nM after 48 hrs; format: cell-based; conditions: 0.008 µM; procedure, shortened: as §3
# Cardiac muscle cell [23] = assay: Toxicity in human inducible pluripotent stem cell derived cardiomyocytes assessed as change in beating amplitude at 40 nM after 33 mins; format: cell-based; conditions: 0.55 h, 0.04 µM; procedure, shortened: as §2
# Cardiac muscle cell [24] = assay: Toxicity in human inducible pluripotent stem cell derived cardiomyocytes assessed as change in beating amplitude at 40 nM after 66 mins; format: cell-based; conditions: 1.1 h, 0.04 µM; procedure, shortened: as §2
# Cardiac muscle cell [25] = assay: Toxicity in human inducible pluripotent stem cell derived cardiomyocytes assessed as change in beating amplitude at 40 nM after 48 hrs; format: cell-based; conditions: 0.04 µM; procedure, shortened: as §2
# Cardiac muscle cell [26] = assay: Toxicity in human inducible pluripotent stem cell derived cardiomyocytes assessed as change in beating amplitude at 1.6 nM after 8 mins; format: cell-based; conditions: 0.0016 µM; procedure, shortened: as §2
# Cardiac muscle cell [27] = assay: Toxicity in human inducible pluripotent stem cell derived cardiomyocytes assessed as change in beating amplitude at 8 nM after 8 mins; format: cell-based; conditions: 0.008 µM; procedure, shortened: as §3
# Cardiac muscle cell [28] = assay: Toxicity in human inducible pluripotent stem cell derived cardiomyocytes assessed as change in beating amplitude at 40 nM after 8 mins; format: cell-based; conditions: 0.04 µM; procedure, shortened: as §2
# Cardiac muscle cell [29] = assay: Toxicity in human inducible pluripotent stem cell derived cardiomyocytes assessed as increase in beating amplitude at >40 nM; format: cell-based; procedure, shortened: as §3
smiles,measurement,setting,value
C[C@]12CC[C@H](O)C[C@H]1CC[C@@H]1[C@@H]2CC[C@]2(C)[C@@H](c3ccc(=O)oc3)CC[C@]12O [BUFALIN],EC50,SK-OV-3,10 nM
same,EC50,HCT-116,11 nM
same,EC50,HepG2,35 nM
same,EC50,MES-SA,28 nM
same,EC50,MES-SA/Dx5,18 nM
same,EC50,786-0,7.5 nM
same,EC50,MCF7,42 nM
same,EC50,BXPC-3,11 nM
same,EC50,U-87 MG,14 nM
same,EC50,NCI-H1975,13 nM
same,EC50,HUVEC,12 nM
same,EC50,CCRF S-180,> 20000 nM
same,Activity,Cardiac muscle cell [1],-3%
same,Activity,Cardiac muscle cell [2],-2%
same,Activity,Cardiac muscle cell [3],-4.4%
same,Activity,Cardiac muscle cell [4],12%
same,Activity,Cardiac muscle cell [5],17%
same,Activity,Cardiac muscle cell [6],32%
same,Activity,Cardiac muscle cell [7],62%
same,Activity,Cardiac muscle cell [8],42%
same,Activity,Cardiac muscle cell [9],-0.6%
same,Activity,Cardiac muscle cell [10],-2.7%
same,Activity,Cardiac muscle cell [11],11%
same,Activity,Cardiac muscle cell [12],8.9%
same,Activity,Cardiac muscle cell [13],4.3%
same,Activity,Cardiac muscle cell [14],-2.9%
same,Activity,Cardiac muscle cell [15],-10%
same,Activity,Cardiac muscle cell [16],3.1%
same,Activity,Cardiac muscle cell [17],10%
same,Activity,Cardiac muscle cell [18],34%
same,Activity,Cardiac muscle cell [19],35%
same,Activity,Cardiac muscle cell [20],-22%
same,Activity,Cardiac muscle cell [21],7.6%
same,Activity,Cardiac muscle cell [22],-32%
same,Activity,Cardiac muscle cell [23],21%
same,Activity,Cardiac muscle cell [24],-62%
same,Activity,Cardiac muscle cell [25],-84.3%
same,Activity,Cardiac muscle cell [26],1.8%
same,Activity,Cardiac muscle cell [27],2.8%
same,Activity,Cardiac muscle cell [28],8.5%
same,Activity,Cardiac muscle cell [29],Toxic
